Measurements collected from several papers.
Compare with care: the assays were run in different laboratories.
Target: cGMP-dependent protein kinase 1 (PRKG1, Homo sapiens, UniProt Q13976)
Sequence (Q13976 1-671, as in one of the studies): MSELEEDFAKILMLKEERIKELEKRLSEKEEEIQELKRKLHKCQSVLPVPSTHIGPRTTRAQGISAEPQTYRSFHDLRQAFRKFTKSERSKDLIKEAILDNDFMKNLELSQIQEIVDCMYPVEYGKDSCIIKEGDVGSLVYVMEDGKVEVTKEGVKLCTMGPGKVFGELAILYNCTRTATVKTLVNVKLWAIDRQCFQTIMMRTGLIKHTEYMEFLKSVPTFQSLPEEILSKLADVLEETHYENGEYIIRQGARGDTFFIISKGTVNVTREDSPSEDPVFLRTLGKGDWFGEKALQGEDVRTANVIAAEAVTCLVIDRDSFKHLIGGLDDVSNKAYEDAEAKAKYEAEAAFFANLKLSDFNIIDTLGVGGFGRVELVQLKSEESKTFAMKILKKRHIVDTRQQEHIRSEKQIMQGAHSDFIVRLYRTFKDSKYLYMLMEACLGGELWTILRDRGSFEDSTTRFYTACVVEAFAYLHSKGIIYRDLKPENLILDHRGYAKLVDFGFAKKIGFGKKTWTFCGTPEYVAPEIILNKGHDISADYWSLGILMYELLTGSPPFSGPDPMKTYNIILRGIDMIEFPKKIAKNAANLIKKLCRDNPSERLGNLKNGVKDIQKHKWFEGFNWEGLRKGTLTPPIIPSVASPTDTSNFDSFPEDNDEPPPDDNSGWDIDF

| SMILES | test | setting | measurement | value |
| --- | --- | --- | --- | --- |
| Cc1ccc(NC(=O)c2ccc(C)c(C(F)(F)F)c2)cc1C#Cc1nn(C2CCC(O)CC2)c2ncnc(N)c12 (stereo not shown) | cell-free assay | 10 µM | remaining signal | 118% |
| CC(C)(C)c1nc(-c2cccc(NS(=O)(=O)c3c(F)cccc3F)c2F)c(-c2ccnc(N)n2)s1 | enzyme activity, inhibitor, radiometric | 1 µM | remaining activity | 96% |
| CS(=O)(=O)N1CCCC(NC(=O)[C@H](CCC2CCCCC2)NC(=O)c2ccc(CNC(=O)c3cnc4ccccn34)cc2)C1 (stereo partly shown) | cell-free assay, competition with immobilised ligand | 0.1 µM | remaining binding | 100% |
| COc1cc(Cl)c(C(=O)N[C@@H](CN[C@H]2CC[C@@H](N)CC2)Cc2ccc(C#N)cc2)cc1-c1ccc(CN[C@H](C)c2ccc(C)cc2)o1 | enzyme activity, inhibitor | 1 µM | remaining activity | 91% |
| CCCOc1ccc(OC)c(F)c1C(=O)c1ccc(C(=O)N[C@@H]2CNC[C@H]2NC(=O)c2ccc3[nH]ncc3c2)cc1 | enzyme activity, inhibitor | 0.75 µM | remaining activity | 0% |
| c1ccc(N2CCN(Cc3nc4ccccc4[nH]3)CC2)nc1 | binding, competition with immobilised ligand | 1 µM | remaining binding | 100% |
| CNC(=O)c1cc(Oc2ccc(NC(=O)Nc3ccc(Cl)c(C(F)(F)F)c3)cc2)ccn1 | enzyme activity, inhibitor | 10 µM | inhibition | -2% |
| CCN(CC)c1ccc(C2=NNC(=O)CC2C)cc1[N+](=O)[O-] (stereo not shown) | enzyme activity, inhibitor | 10 µM | remaining activity | 83% |
| Cc1ccc(C(=O)NCc2ccsc2)cc1C#Cc1cn(C(C)C)c2ncnc(N)c12 | enzyme activity, inhibitor | 1 µM | activity vs control | 87% |
| O=C(Nc1cccnn1)N1CCC(=Cc2cccc(Oc3ccc(C(F)(F)F)cn3)c2)CC1 | cell-free assay, competition with immobilised ligand | 1 µM | remaining binding | 100% |
| CCCS(=O)(=O)Nc1ccc(F)c(C(=O)c2c[nH]c3ncc(-c4ccc(Cl)cc4)cc23)c1F | enzyme activity, inhibitor | 1 µM | inhibition | < 10% |
| COc1cc2ncnc(Nc3ccc(Oc4ccccc4)c(C)c3C)c2cc1OC | enzyme activity, inhibitor | 1 µM | inhibition | 4% |
| Cc1nc(C2CCN(C(=O)c3ccc(OC(F)(F)F)cc3N)CC2)c2ncc(N3CCN(C)CC3)cc2n1 | cell-free assay, competition with immobilised ligand | 1 µM | remaining binding | 100% |
| CN1CC(Oc2cnc(C#N)cc2-c2ccn3nc(NC(=O)C4CC4)cc3c2)C1 | enzyme activity, inhibitor | 1 µM | inhibition | 2% |
| Cc1cc(-n2nc(Cc3cc(F)cc(C(F)(F)F)c3)nc2C)ccc1C(N)=O | cell-free assay, competition with immobilised ligand | 1 µM | remaining binding | 100% |
| Cn1cnc(Br)c1C1=CN(c2ncnc3[nH]cnc23)CCS1 | enzyme activity, inhibitor, radiometric | 50 nM | inhibition | 72.1% |
